From ChEMBL document CHEMBL1128679, “Molecular similarity from atomic electrostatic multipole comparisons. Application to anti-HIV drugs” (J Med Chem, 1995)

Tests used:
[1] = system: AIK-T4; experiment: Ability to prevent HIV-1 induced T4 cell killing and HIV-1 replication.; assay type: functional, cell-based; details: Homo sapiens
[2] = Similarity index (SI) value of the compound.; assay type: functional
How it was run: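 Computed by comparing atomic electrostatic multipoles at the atomic centres of the molecule pair. Molecule B is rotated and translated against the other by quasi-Newton minimization, using numerical first and second derivatives, with the Hessian updated after every move of B. R is replaced by R + 10^-4 to avoid division by zero. The procedure is repeated to obtain E_B.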

SMILES | EC50 [1] | SI [2]
O=S(=O)(O)c1cc(/N=N/c2cc(S(=O)(=O)O)c3cccnc3c2O)ccc1/C=C/c1ccc(/N=N/c2cc(S(=O)(=O)O)c3cccnc3c2O)cc1S(=O)(=O)O | 1.3 µM | 0
COc1cc(-c2ccc(/N=N/c3ccc4c(S(=O)(=O)O)ccc(S(=O)(=O)O)c4c3N)c(OC)c2)ccc1/N=N/c1ccc2c(S(=O)(=O)O)ccc(S(=O)(=O)O)c2c1N | 13.8 µM | 0.5
O=S(=O)(O)c1cc(/N=N/c2ccc3cccnc3c2O)ccc1/C=C/c1ccc(/N=N/c2ccc3cccnc3c2O)cc1S(=O)(=O)O | 6.4 µM | 0.45
COc1cc(-c2ccc(/N=N/c3ccc4c(S(=O)(=O)O)cc(S(=O)(=O)O)c(N)c4c3O)c(OC)c2)ccc1/N=N/c1ccc2c(S(=O)(=O)O)cc(S(=O)(=O)O)c(N)c2c1O [CHICAGO SKY BLUE SODIUM] | 4.8 µM | 0.4
O=C(O)c1cc(O)cc(O)c1/N=N/c1ccc(/C=C/c2ccc(/N=N/c3c(O)cc(O)cc3C(=O)O)cc2S(=O)(=O)O)c(S(=O)(=O)O)c1 | 1.4 µM | 0.16
Nc1c(S(=O)(=O)O)cc2cc(S(=O)(=O)O)ccc2c1/N=N/c1ccc(/C=C/c2ccc(/N=N/c3c(N)c(S(=O)(=O)O)cc4cc(S(=O)(=O)O)ccc34)cc2S(=O)(=O)O)c(S(=O)(=O)O)c1 | 2.9 µM | 0.31
Nc1cc(N)c(/N=N/c2ccc(/C=C/c3ccc(/N=N/c4c(N)cc(N)cc4C(=O)O)cc3S(=O)(=O)O)c(S(=O)(=O)O)c2)c(C(=O)O)c1 | 31 µM | 0.69
